According to paper PMC4285304 (Journal of Thrombosis and Haemostasis, 2014):
Where two headings read alike, the source gives them in different places.

Columns and labels:
thrombin bound to TM = conditions: cited from earlier work
platelet count = experiment: Tissue factor-induced hypercoagulability in rats: platelet count; assay type: in vivo; conditions: rat
[1] = system: prothrombin fragment 1+2 generation in protein C-deficient human plasma; experiment: Prothrombin fragment 1+2; assay type: biochemical; conditions: presence of TM
In short: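 Protein C-deficient human plasma was spiked with test compound (increasing concentrations) or vehicle plus rhs-TM (final 10 nmol L−1), then defibrinated with PefablocFG (final 6 mg mL−1). The CAT-type TF/phospholipid trigger was used, started with Fluo-buffer (HEPES, CaCl2, 5% DMSO, no substrate) and stopped after 12 min with PPACK (final 10 μmol L−1). Samples went into EDTA (final 100 mmol L−1) at 4 °C and were stored at −20 °C. F1+2 was measured by ELISA.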

[2] = system: prothrombin fragment 1+2 generation in normal human platelet-poor plasma; experiment: Prothrombin fragment 1+2; assay type: biochemical; conditions: for IC50: read-out: F1+2 generation IC50, normal human PPP; for F1+2 increase: same concentration range as by the CAT method (melagatran 119–474, dabigatran 136–545 nmol L^−1)
prothrombin time = experiment: Prothrombin time; assay type: in vivo; conditions: rat; for PT prolongation: 15 minutes after drug, 10 minutes after TF
In short: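 Rats (male Wistar, 227–273 g) were fasted overnight and anaesthetised with i.p. pentobarbital-Na (80–100 mg kg−1). Test compound in PEG:H2O:glycerol (996:100:60 g), 0.001–0.3 mg kg−1, or vehicle (1 mL kg−1) was given i.v. After 5 min, TF (8 mg kg−1) or vehicle (sham) was given as a slow i.v. bolus. Citrated aortic blood was taken 10 min later. PT on PPP by ball coagulometer, expressed as fold over baseline; n = 10.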

[3] = system: tissue factor-induced thrombin generation in normal human platelet-poor plasma; experiment: Thrombin generation assay; assay type: biochemical; conditions: for IC50: normal human PPP; for maximal increase in Cmax over baseline / maximal increase in ETP over baseline: absence of rhs-TM, lower concentration range, not significant; for Cmax increase vs. control / ETP increase vs. control: presence of rhs-TM 10 nmol L^−1
In short: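 Citrated blood (3.12%, 1/10 vol) came from unmedicated healthy donors; PPP was prepared at 1000× g for 20 min at room temperature. Individual-donor PPP was spiked with increasing test compound concentrations (3–948 or 3–1090 nmol L−1) or vehicle, with or without rhs-TM (final 10 nmol L−1). TF was 1.67 pmol L−1 and phospholipid 1.33 μmol L−1 (final). After 5 min at 37 °C, FluCa was added. Calibrated thrombogram gave Cmax and ETP; n = 8–12.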

plasma fibrinogen = experiment: Tissue factor-induced hypercoagulability in rats: fibrinogen levels; assay type: in vivo; conditions: rat
[4] = system: thrombin–antithrombin (TAT) complex; experiment: Tissue factor-induced hypercoagulability in rats: plasma TAT levels; assay type: in vivo; conditions: rat; for effect on TF-induced increase in TAT levels: 0.3 mg kg^−1 i.v., 10 minutes after TF 8 mg kg^−1
[5] = system: thrombin generation in protein C-deficient human plasma; experiment: Thrombin generation assay; assay type: biochemical; conditions: absence or presence of rhs-TM
In short: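 Lyophilised protein C-deficient human plasma was spiked with increasing test compound concentrations or vehicle, with or without rhs-TM (final 10 nmol L−1). Thrombin generation was triggered with TF 1.67 pmol L−1 and phospholipid 1.33 μmol L−1 (final), incubated 5 min at 37 °C, and started with FluCa (HEPES, CaCl2, fluorogenic substrate). Fluorescence was calibrated per sample; Cmax and ETP were derived; n = 3.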

[6] = Plasma concentrations of rivaroxaban and melagatran in rats; assay type: in vivo; conditions: rat, 15 minutes after drug, 10 minutes after TF
[7] = system: activated partial thromboplastin time; experiment: Activated partial thromboplastin time; assay type: in vivo; conditions: rat, 15 minutes after drug, 10 minutes after TF
In short: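 Male Wistar rats (227–273 g) were fasted overnight and anaesthetised with i.p. pentobarbital-Na (80–100 mg kg−1). Test compound in 0.9% NaCl (0.001–0.3 mg kg−1) or vehicle (1 mL kg−1) was given i.v., then 5 min later recombinant TF (8 mg kg−1) or vehicle (sham) was given as a slow i.v. bolus. Citrated aortic blood was drawn 10 min after TF. APTT was measured on PPP by ball coagulometer, as fold over baseline; n = 10.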

[8] = system: mortality of treated animals; conditions: TF-induced hypercoagulation; cited from earlier work
[9] = whole dose range tested (0.001–0.3 mg kg^−1 i.v.)
[10] = presence of rhs-TM 10 nmol L^−1
[11] = read-out: Cmax IC50, peak thrombin generation, +TM (rhs-TM 10 nmol L^−1)
[12] = read-out: Cmax IC50, peak thrombin generation, −TM (absence of rhs-TM)
[13] = read-out: ETP IC50, endogenous thrombin potential, +TM (rhs-TM 10 nmol L^−1)
[14] = read-out: ETP IC50, endogenous thrombin potential, −TM (absence of rhs-TM)
[15] = melagatran at 119–474 nmol L^−1

Row | Structure (SMILES) | increase in the affinity of the thrombin inhibitor for the thrombin bound to TM (thrombin bound to TM) | generation of F1+2 [1] | IC50 ([2]; absence of rhs-TM) [nM] | IC50 [3, 11] [nM] | IC50 [3, 12] [nM] | IC50 [3, 13] [nM] | IC50 [3, 14] [nM] | effect on TF-induced increase in TAT levels [4] | F1+2 increase [2, 10] | maximal increase in Cmax over baseline [3] [%] | maximal increase in ETP over baseline [3] [%] | increase in ETP or Cmax [5] | also measured
1 | N=C(N)NCCCNC(=O)[C@@H]1CCCCN1C(=O)[C@@H](CC1CCCCC1)NCC(=O)O [inogatran] | twofold increase |  |  |  |  |  |  |  |  |  |  |  | 
2 | O=C(NC[C@H]1CN(c2ccc(N3CCOCC3=O)cc2)C(=O)O1)c1ccc(Cl)s1 [Rivaroxaban] |  | concentration-dependently inhibited | 12 ± 7 | 44 ± 6 | 66 ± 5 | 57 ± 8 | 697 ± 106 | complete inhibition |  |  |  |  | platelet count (platelet count; [9]): not affected; IC50 [2, 10]: 14 ± 7 nM; PT prolongation (prothrombin time; 0.001 mg kg^−1 i.v.): 1.00 ± 0.04 x-fold over baseline; PT prolongation (prothrombin time; 0.003 mg kg^−1 i.v.): 1.02 ± 0.02 x-fold over baseline; PT prolongation (prothrombin time; 0.01 mg kg^−1 i.v.): 0.96 ± 0.02 x-fold over baseline; PT prolongation (prothrombin time; 0.03 mg kg^−1 i.v.): 1.03 ± 0.02 x-fold over baseline; PT prolongation (prothrombin time; 0.1 mg kg^−1 i.v.): 1.26 ± 0.06 x-fold over baseline; PT prolongation (prothrombin time; 0.3 mg kg^−1 i.v.): 1.92 ± 0.05 x-fold over baseline; prolongation of PT over the dose range (prothrombin time; dose range 0.001–0.3 mg kg^−1 i.v.): 1.0–1.9 fold over baseline; fibrinogen concentration (plasma fibrinogen; [9]): not affected
3 | [H]/N=C(/N)c1ccc(NCc2nc3cc(C(=O)N(CCC(=O)O)c4ccccn4)ccc3n2C)cc1 [Dabigatran] |  | concentration-dependently inhibited | 387 ± 63 | > 1090 | 976 ± 71 | > 1090 | 722 ± 44 |  | 1.6–1.9 fold | 11 | 5 | No increase | Cmax increase vs. control ([3]; dabigatran at 68–545 nmol L^−1): 2.0–3.3 fold; ETP increase vs. control ([3]; dabigatran at 136–545 nmol L^−1): 2.2–2.6 fold
4 | N=C(N)c1ccc(CNC(=O)[C@@H]2CCN2C(=O)[C@H](NCC(=O)O)C2CCCCC2)cc1 [Melagatran] | twofold increase | concentration-dependently inhibited | 368 ± 40 | > 950 | 940 ± 79 | > 950 | 732 ± 43 | reduced | 1.8–2.0 fold | 8 | 6 | No increase | platelet count (platelet count; 0.01 mg kg^−1 i.v., TF control 644 × 10^3 μL^−1): 559000 µL⁻¹; Plasma concentration ([6]; 0.01 mg kg^−1 i.v.): 19.2 ± 0.9 ng/mL; Plasma concentration ([6]; 0.3 mg kg^−1 i.v.): 524.7 ± 26.1 ng/mL; Cmax increase vs. control [3, 15]: 2.2–2.7 fold; ETP increase vs. control [3, 15]: 1.9–2.2 fold; fibrinogen levels (plasma fibrinogen; 0.03 mg kg^−1 i.v., TF control 2.34 ± 0.08 g L^−1, P < 0.001): 1.41 ± 0.20 g/L; TAT increase vs. TF control ([4]; 0.01 mg kg^−1 i.v., P < 0.01): 1.6 fold; APTT prolongation ([7]; 0.001 mg kg^−1 i.v.): 1.26 ± 0.05 x-fold over baseline; APTT prolongation ([7]; 0.003 mg kg^−1 i.v.): 1.34 ± 0.05 x-fold over baseline; APTT prolongation ([7]; 0.01 mg kg^−1 i.v.): 1.68 ± 0.03 x-fold over baseline; APTT prolongation ([7]; 0.03 mg kg^−1 i.v.): 2.17 ± 0.23 x-fold over baseline; APTT prolongation ([7]; 0.1 mg kg^−1 i.v.): 2.08 ± 0.18 x-fold over baseline; APTT prolongation ([7]; 0.3 mg kg^−1 i.v.): 3.11 ± 0.27 x-fold over baseline
5 | CCOC(=O)CN[C@@H](C(=O)N1CC[C@H]1C(=O)NCc1ccc(/C(N)=N\O)cc1)C1CCCCC1 [ximelagatran] |  |  |  |  |  |  |  |  |  |  |  |  | mortality rate, dose-dependent [8]: up to 67%; mortality rate, time-dependent [8]: ≤ 88%
